Reference: ChEMBL document CHEMBL4706624, “Synthesis and evaluation of new quinazoline-benzimidazole hybrids as potent anti-microbial agents against multidrug resistant Staphylococcus aureus and Mycobacterium tuberculosis” (Eur J Med Chem, 2021)
In brackets after ≈: the same amount, converted by molar mass.

How the values were obtained:
Escherichia coli = test: Antibacterial activity against Escherichia coli ATCC 25922 measured after 16 to 18 hrs; format: functional; settings: time 16-18 hrs
In short: (§1)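 Broth microdilution MIC. Strains grown on MHA; a single colony was grown overnight in CA-MHB at 37 °C with shaking for 18–24 h. Cultures were diluted by OD600 to ~10⁶ cfu/mL and exposed to compound at […]. Plates were incubated at 37 °C for 16-18 h. MIC = lowest concentration with no visible growth. Levofloxacin was the reference. Three independent runs, each in duplicate.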

Staphylococcus aureus [1] = test: Antibacterial activity against Staphylococcus aureus ATCC 29213 measured after 16 to 18 hrs; format: functional; settings: time 16-18 hrs; in short: as §1
Klebsiella pneumoniae = test: Antibacterial activity against Klebsiella pneumoniae BAA-1705 measured after 16 to 18 hrs; format: functional; settings: ATCC BAA-1705, time 16-18 hrs; in short: as §1
Acinetobacter baumannii = test: Antibacterial activity against Acinetobacter baumannii BAA1605 measured after 16 to 18 hrs; format: functional; settings: time 16-18 hrs; in short: as §1
Pseudomonas aeruginosa = test: Antibacterial activity against Pseudomonas aeruginosa ATCC 27853 measured after 16 to 18 hrs; format: functional; settings: time 16-18 hrs; in short: as §1
[2] = Cytotoxicity against African green monkey Vero cells assessed as reduction in cell viability measured after 72 hrs by MTT assay; format: cell-based; settings: chlorocebus sabaeus
In short: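 Vero cells (ATCC CCL-81), ~10³ cells/well, held 24 h at 37 °C in 5% CO₂. Compound at 100–5 mg/L for 72 h. MTT was added for 4 h, formazan dissolved in DMSO, OD read at 540 nm. CC50 = concentration giving 50% viability reduction. Doxorubicin was the positive control. Triplicate.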

[3] = Selectivity index, ratio of CC50 for cytotoxicity against African green monkey Vero cells to MIC for antibacterial activity against Staphylococcus aureus ATCC 29213; format: toxicity, cell-based; settings: read-out: Selectivity Index
In short: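 SI = Vero CC50 (MTT, 72 h) divided by MIC against S. aureus ATCC 29213 (CA-MHB broth microdilution, 16-18 h, 37 °C).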

Staphylococcus aureus [4] = test: Antibacterial activity against methicillin-sensitive Staphylococcus aureus ATCC 29213 measured after 16 to 18 hrs; format: functional; settings: time 16-18 hrs; in short: as §1
Staphylococcus aureus [5] = test: Antibacterial activity against methicillin-resistant Staphylococcus aureus NR100 measured after 16 to 18 hrs; format: functional; settings: time 16-18 hrs; in short: as §1
Staphylococcus aureus [6] = test: Antibacterial activity against methicillin-resistant Staphylococcus aureus NR119 measured after 16 to 18 hrs; format: functional; settings: time 16-18 hrs; in short: as §1
Staphylococcus aureus [7] = test: Antibacterial activity against methicillin-resistant Staphylococcus aureus NR10129 measured after 16 to 18 hrs; format: functional; settings: time 16-18 hrs; in short: as §1
Staphylococcus aureus [8] = test: Antibacterial activity against methicillin-resistant Staphylococcus aureus NR10198 measured after 16 to 18 hrs; format: functional; settings: time 16-18 hrs; in short: as §1
Staphylococcus aureus [9] = test: Antibacterial activity against methicillin-resistant Staphylococcus aureus NR10192 measured after 16 to 18 hrs; format: functional; settings: time 16-18 hrs; in short: as §1
Staphylococcus aureus [10] = test: Antibacterial activity against methicillin-resistant Staphylococcus aureus NR10186 measured after 16 to 18 hrs; format: functional; settings: time 16-18 hrs; in short: as §1
Staphylococcus aureus [11] = test: Antibacterial activity against methicillin-resistant Staphylococcus aureus NR10193 measured after 16 to 18 hrs; format: functional; settings: time 16-18 hrs; in short: as §1
Staphylococcus aureus [12] = test: Antibacterial activity against methicillin-resistant Staphylococcus aureus NR10194 measured after 16 to 18 hrs; format: functional; settings: time 16-18 hrs; in short: as §1
Staphylococcus aureus [13] = test: Antibacterial activity against methicillin-resistant Staphylococcus aureus NR10191 measured after 16 to 18 hrs; format: functional; settings: time 16-18 hrs; in short: as §1
Staphylococcus aureus [14] = test: Antibacterial activity against vancomycin-resistant Staphylococcus aureus VRS1 measured after 16 to 18 hrs; format: functional; settings: time 16-18 hrs; in short: as §1
Staphylococcus aureus [15] = test: Antibacterial activity against vancomycin-resistant Staphylococcus aureus VRS4 measured after 16 to 18 hrs; format: functional; settings: time 16-18 hrs; in short: as §1
Staphylococcus aureus [16] = test: Antibacterial activity against vancomycin-resistant Staphylococcus aureus VRS12 measured after 16 to 18 hrs; format: functional; settings: time 16-18 hrs; in short: as §1
[17] = test system: Mycobacterium tuberculosis; test: Antitubercular activity against Mycobacterium tuberculosis H37Rv ATCC 27294 measured after 7 days by broth microdilution method; format: functional; settings: H37Rv ATCC 27294, 168 h, time 7 day
In short: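 H37Rv in Middlebrook 7H9 with 10% ADC, 0.2% glycerol, 0.05% Tween-80. Inoculum ~10⁶ cfu/mL set by OD600. Twofold serial dilutions, 0.0064–0.00005 g/100 mL. Incubated at 37 °C for 7 days, then Presto blue resazurin read-out. MIC = lowest concentration inhibiting visible growth. Triplicate runs, each in duplicate.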

[18] = test system: Mycobacteroides abscessus; test: Antimycobacterial activity against Mycobacterium abscessus ATCC 19977 by broth microdilution method; format: functional
In short: (§2)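 Broth microdilution MIC in Middlebrook 7H9 with 10% ADC-Tween-80 (BSA, dextrose, 0.2% glycerol, 0.05% Tween-80). Inoculum ~10⁶ cfu/mL set by OD600. Compounds were twofold serially diluted, 0.0064–0.00005 g/100 mL (DMSO stocks). Presto blue resazurin dye was used as read-out. MIC = lowest concentration inhibiting visible growth. Triplicate runs, each in duplicate.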

[19] = test system: Mycolicibacterium fortuitum; test: Antimycobacterial activity against Mycobacterium fortuitum ATCC 6841 by broth microdilution method; format: functional; in short: as §2
Mycobacteroides chelonae = test: Antimycobacterial activity against Mycobacterium chelonae ATCC 35752 by broth microdilution method; format: functional; in short: as §2

Row | SMILES | MIC (Escherichia coli) [µg/mL] | MIC (Staphylococcus aureus [1]) [µg/mL] | MIC (Klebsiella pneumoniae) [µg/mL] | MIC (Acinetobacter baumannii) [µg/mL] | MIC (Pseudomonas aeruginosa) [µg/mL] | CC50 at 72 h [2] [µg/mL] | selectivity ratio [3] | MIC (Staphylococcus aureus [4]) [µg/mL] | MIC (Staphylococcus aureus [5]) [µg/mL] | MIC (Staphylococcus aureus [6]) [µg/mL] | MIC (Staphylococcus aureus [7]) [µg/mL] | MIC (Staphylococcus aureus [8]) [µg/mL] | MIC (Staphylococcus aureus [9]) [µg/mL] | MIC (Staphylococcus aureus [10]) [µg/mL] | MIC (Staphylococcus aureus [11]) [µg/mL] | MIC (Staphylococcus aureus [12]) [µg/mL] | MIC (Staphylococcus aureus [13]) [µg/mL] | MIC (Staphylococcus aureus [14]) [µg/mL] | MIC (Staphylococcus aureus [15]) [µg/mL] | MIC (Staphylococcus aureus [16]) [µg/mL] | other results
1 | Clc1ccc(-c2nc(Nc3ccc(-c4nc5ccccc5[nH]4)cc3)c3ccccc3n2)cc1 | > 64 | 4 (≈ 8.93 µM) | > 64 | > 64 | > 64 | 50 (≈ 112 µM) | 12.5 | 8 (≈ 17.9 µM) | 8 (≈ 17.9 µM) | 32 (≈ 71.4 µM) | 8 (≈ 17.9 µM) | 8 (≈ 17.9 µM) | 4 (≈ 8.93 µM) | 16 (≈ 35.7 µM) | 8 (≈ 17.9 µM) | 8 (≈ 17.9 µM) | 8 (≈ 17.9 µM) | 4 (≈ 8.93 µM) | 8 (≈ 17.9 µM) | 8 (≈ 17.9 µM) | –
2 | Fc1ccc2[nH]c(-c3ccc(Nc4nc(-c5ccc(Cl)cc5)nc5ccccc45)cc3)nc2c1 | > 64 | 4 (≈ 8.59 µM) | > 64 | > 64 | > 64 | 50 (≈ 107 µM) | 12.5 | 4 (≈ 8.59 µM) | 4 (≈ 8.59 µM) | 4 (≈ 8.59 µM) | 4 (≈ 8.59 µM) | 8 (≈ 17.2 µM) | 2 (≈ 4.29 µM) | 4 (≈ 8.59 µM) | 8 (≈ 17.2 µM) | 4 (≈ 8.59 µM) | 8 (≈ 17.2 µM) | 4 (≈ 8.59 µM) | 2 (≈ 4.29 µM) | 4 (≈ 8.59 µM) | –
3 | c1ccc(-c2nc(Nc3ccc(-c4nc5ccccc5[nH]4)cc3)c3ccccc3n2)cc1 | > 64 | 8 (≈ 19.3 µM) | > 64 | > 64 | > 64 | 80 (≈ 193 µM) | 10 | 8 (≈ 19.3 µM) | 32 (≈ 77.4 µM) | 8 (≈ 19.3 µM) | 16 (≈ 38.7 µM) | 4 (≈ 9.67 µM) | 32 (≈ 77.4 µM) | 8 (≈ 19.3 µM) | 16 (≈ 38.7 µM) | 8 (≈ 19.3 µM) | 16 (≈ 38.7 µM) | 8 (≈ 19.3 µM) | 8 (≈ 19.3 µM) | 16 (≈ 38.7 µM) | MIC [17]: > 64 µg/mL; MIC [18]: > 64 µg/mL; MIC [19]: > 64 µg/mL; MIC (Mycobacteroides chelonae): > 64 µg/mL
4 | C[C@@H](O)[C@H]1C(=O)N2C(C(=O)O)=C(S[C@@H]3CN[C@H](C(=O)N(C)C)C3)[C@H](C)[C@H]12 [MEROPENEM] | – | – | – | – | – | – | – | 0.0625 (≈ 0.163 µM) | 32 (≈ 83.4 µM) | 64 (≈ 167 µM) | 4 (≈ 10.4 µM) | 4 (≈ 10.4 µM) | 64 (≈ 167 µM) | 8 (≈ 20.9 µM) | 64 (≈ 167 µM) | 1 (≈ 2.61 µM) | 64 (≈ 167 µM) | 64 (≈ 167 µM) | 64 (≈ 167 µM) | 16 (≈ 41.7 µM) | –
5 | C[C@H]1COc2c(N3CCN(C)CC3)c(F)cc3c(=O)c(C(=O)O)cn1c23.C[C@H]1COc2c(N3CCN(C)CC3)c(F)cc3c(=O)c(C(=O)O)cn1c23.O [LEVOFLOXACIN] | 0.125 | 0.015 | 64 | – | 0.5 | – | – | 0.125 | 0.25 | 16 | 0.25 | 8 | 16 | 8 | 32 | 0.125 | 32 | 32 | > 64 | 32 | MIC [18]: 1 µg/mL; MIC [19]: 0.03 µg/mL; MIC (Mycobacteroides chelonae): 0.03 µg/mL
6 | COc1cccc(OC)c1C(=O)N[C@@H]1C(=O)N2[C@@H]1SC(C)(C)[C@@H]2C(=O)O [METHICILLIN] | – | – | – | – | – | – | – | 1 (≈ 2.63 µM) | > 64 | > 64 | > 64 | > 64 | > 64 | > 64 | > 64 | 32 (≈ 84.1 µM) | > 64 | > 64 | > 64 | > 64 | –
7 | Clc1ccc2[nH]c(-c3ccc(Nc4nc(-c5ccccc5)nc5ccccc45)cc3)nc2c1 | > 64 | 8 (≈ 17.9 µM) | > 64 | > 64 | > 64 | 100 (≈ 223 µM) | 12.5 | 8 (≈ 17.9 µM) | 8 (≈ 17.9 µM) | 8 (≈ 17.9 µM) | 8 (≈ 17.9 µM) | 4 (≈ 8.93 µM) | 8 (≈ 17.9 µM) | 8 (≈ 17.9 µM) | 16 (≈ 35.7 µM) | 8 (≈ 17.9 µM) | 16 (≈ 35.7 µM) | 4 (≈ 8.93 µM) | 8 (≈ 17.9 µM) | 8 (≈ 17.9 µM) | MIC [17]: 32 µg/mL (≈ 71.4 µM); MIC [18]: > 64 µg/mL; MIC [19]: 32 µg/mL (≈ 71.4 µM); MIC (Mycobacteroides chelonae): 32 µg/mL (≈ 71.4 µM)
